Assay outcomes as filed in PubChem.
KCNK9 block – blocks the human KCNK9 two-pore domain potassium channel | HEK293 KCNK9, FluxOR thallium flux fluorescence; hits give low values | B-score at 10 µM | 1.2% of 310,000 active | AID 488922;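 active = ratio B-score over 3 SD below the library mean, with starting fluorescence within 5 SD of its mean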;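 also: negative B-score means less thallium flux so channel inhibition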
KCNK3 inh – human KCNK3 channel inhibition, primary screen; B-score at 10 µM; CHO-KCNK3 thallium flux, FluxOR fluorescence; hits give low values; 0.84% of 340,000 active;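 active = B-score under library mean minus 4 SD, starting fluorescence ratio at most library mean plus 5 SD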;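 also: more negative B-score means stronger inhibition of thallium flux through KCNK3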
PHOSPHO1 inh – PHOSPHO1 (human) inhibition. inhibition, % at 13.3 µM. 1.1% of 290,000 active. recombinant PHOSPHO1, absorbance phosphatase assay. Q8TCT1; in the data active = inhibition above about 60%
hERG rescue – hERG (human) protection from proarrhythmic block; activation (rescue from dofetilide block), less the hit threshold, % at 10 µM; 0.51% of 310,000 active; CHO-hERG, FluxOR thallium flux, dofetilide IC70 present; AID 1511;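 active = activation above the mean of controls blocked by dofetilide plus 5 SD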;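 also: thallium influx through hERG after potassium depolarization seen as dye fluorescence rise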
KCNQ1 pot – potentiates or activates the human KCNQ1 potassium channel; B-score at 10 µM; AID 2648; 0.35% of 310,000 active; CHO-K1 KCNQ1, thallium flux FluxOR fluorescence; hits give high values;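 active = fluorescence ratio B-score, a plate-corrected score, at least three library SD, with initial intensity B-score within 5 SD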
Target sequence (P51787 whole entry, looked up): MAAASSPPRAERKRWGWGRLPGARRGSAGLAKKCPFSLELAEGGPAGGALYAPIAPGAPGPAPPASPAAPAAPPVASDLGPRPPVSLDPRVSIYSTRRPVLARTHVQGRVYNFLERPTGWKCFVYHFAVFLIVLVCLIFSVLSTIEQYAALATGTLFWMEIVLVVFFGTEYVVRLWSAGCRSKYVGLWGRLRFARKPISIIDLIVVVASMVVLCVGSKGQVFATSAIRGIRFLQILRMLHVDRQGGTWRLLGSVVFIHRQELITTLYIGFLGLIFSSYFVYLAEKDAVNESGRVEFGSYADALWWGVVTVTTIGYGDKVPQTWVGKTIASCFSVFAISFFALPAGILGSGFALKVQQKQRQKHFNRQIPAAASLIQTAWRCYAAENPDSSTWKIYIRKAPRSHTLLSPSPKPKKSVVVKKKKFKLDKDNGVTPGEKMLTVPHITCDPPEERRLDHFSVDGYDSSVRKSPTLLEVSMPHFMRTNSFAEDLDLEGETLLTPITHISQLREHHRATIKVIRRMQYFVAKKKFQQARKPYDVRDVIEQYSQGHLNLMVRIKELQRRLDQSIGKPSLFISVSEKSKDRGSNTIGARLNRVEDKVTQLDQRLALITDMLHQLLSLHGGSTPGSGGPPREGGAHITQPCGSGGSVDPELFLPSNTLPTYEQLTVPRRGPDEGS
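System: CHO-K1 cells stably expressing KCNQ1 / Medium: assay buffer for compound exposure, DMSO matched across wells / Reagent: thallium- and potassium-containing depolarizing buffer / Compound: one concentration, matched DMSO / Incubation: 20 min compound pretreatment at room temperature / Measured by: kinetic FluxOR fluorescence, 10 s baseline plus 110 s post-stimulus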
KCNQ1 block – blocks the human KCNQ1 potassium channel; 1.3% of 310,000 active; CHO-K1 KCNQ1, FluxOR thallium flux fluorescence; hits give high values; B-score at 10 µM; P51787;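 active = compounds whose thallium flux B-score, printed positive for inhibition, exceeds three library SD while starting fluorescence stays within three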;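 also: channel opened by potassium depolarization with thallium stimulus after 20 min compound exposure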
KCNQ1 inh valid – reconfirmed blocker of the human KCNQ1 potassium channel; KCNQ1 cell line, FluxOR thallium flux fluorescence; inhibition, % at 10 µM; shares compounds with KCNQ1 block; 93% of 1,600 active;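 active = primary screen active, with duplicate mean exceeding buffer control mean plus 3 SD of buffer wells, cut at about 28% in these data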;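 also: 0% = buffer control ratio and 100% = XE991 inhibitor control ratio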
CHO KCNQ1 ctr – counter-screen for KCNQ1 inhibitors: effect in parental CHO cells. fluorescence ratio (Tl flux) at 10 µM. 21% of 1,600 active. AID 588366. parental CHO-K1, FluxOR thallium flux fluorescence ratio; hits give low values; zero means no signal rise above baseline. shares compounds with KCNQ1 block;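 active = mean of duplicate thallium-flux fluorescence ratios in parental host cells more than 5 SD below the buffer control mean, cut at about 0.38 in these data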;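 also: ratio is peak minus minimum fluorescence divided by baseline fluorescence; actives read low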
KCNQ1 APC inh – human KCNQ1 inhibition validated by electrophysiology | shares compounds with KCNQ1 block | KCNQ1-CHO cells, automated patch clamp current | calls only at 10 µM | 20% of 490 active;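 active = KCNQ1 current drop exceeding 3 SD of negative control wells, seen in both duplicate runs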;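 also: steady state current during a 2 s step from -80 to +40 mV; negative values mean current inhibition and positive values mean potentiation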
KCNQ2 spec – rat KCNQ2 inhibition in KCNQ1 inhibitor specificity screen. inhibition, % at 10 µM. AID 651746. shares compounds with KCNQ1 block. KCNQ2 cells, FluxOR thallium flux fluorescence. 71% of 1,600 active;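 active = mean percent inhibition of the KCNQ2 thallium signal more than 5 SD above the buffer-only control wells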;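 also: KCNQ2 expressed in CHO cells; 0% = buffer control wells and 100% = XE-991 inhibitor control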
KCNQ1 KCNE1 spec – KCNQ1 inhibitor that also blocks human KCNQ1/KCNE1 channel. shares compounds with KCNQ1 block. KCNQ1/KCNE1 cells, FluxOR thallium flux fluorescence. inhibition, % at 10 µM. 77% of 1,600 active;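 active = mean percent inhibition of duplicate wells above the buffer-only control mean plus 3 SD of those controls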;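 also: 0% = buffer only wells and 100% = XE-991 inhibitor control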
KCNK9 block conf – confirmation of human KCNK9 potassium channel inhibitors; AID 492992; 43% of 4,900 active; inhibition, % at 10 µM; HEK293 KCNK9 cells, FluxOR thallium flux fluorescence; shares compounds with KCNK9 block;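 active = thallium signal inhibited by more than 5 SD of the compound-free buffer control wells, on both duplicate plates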;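 also: 0% = assay buffer control wells without compound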
Kir21 sel – tests whether KCNK9 modulators also affect mouse Kir2.1 | shares compounds with KCNK9 block | Kir2.1 cells, FluxOR thallium flux fluorescence | inhibition, % at 10 µM | 4% of 4,900 active | AID 492993;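 active = thallium signal drop more than 5 SD beyond the mean of the no-compound control wells, seen in both duplicate plates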;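 also: signal is fluorescence rise after thallium addition divided by baseline fluorescence; plate controls were assay buffer only for no effect and full block by chlorpromazine control for full effect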
HEK293 Tl ctr – second counter-screen for KCNK9 modulators: effect in non-induced cells; shares compounds with KCNK9 block; non-induced KCNK9-HEK293, FluxOR thallium flux; inhibition, % at 10 µM; 40% of 4,900 active;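 active = thallium signal drop beyond 5 SD of the untreated control mean, on both duplicate plates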;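 also: plate controls were buffer only IC0 wells for no effect and SID17386958 at its maximal inhibitory level for full effect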
KCNK3 inh conf – human KCNK3 channel inhibition, confirmation assay; shares compounds with KCNK3 inh; CHO-KCNK3 thallium flux, FluxOR fluorescence; 0% buffer, 100% carvedilol maximal block; ratio percent of control, % at 10 µM; 99% of 2,400 active;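 active = ratio percent of control, averaged over triplicates, above buffer control mean plus 5 SD, cut at about 64% in these data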;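 also: ratio is the fluorescence rise from min to max over baseline after thallium stimulus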
KCNK3 uninduced – KCNK3 inhibitor counter-screen hit in non-induced cells. AID 651747. thallium flux ratio (lower = more inhibition) at 10 µM. shares compounds with KCNK3 inh. 40% of 2,400 active. non-induced KCNK3 parental cells, FluxOR thallium flux; hits give low values;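 active = thallium flux ratio, averaged over three wells, more than 5 SD below the buffer control mean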;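 also: host cells are CHO cells without KCNK3 induction; ratio is peak minus trough fluorescence over baseline then normalized to buffer controls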
The depositor's hits bear a star. In the library only some 4% were active in any assay of this set; here they are far more common.

Screening CN(C)S(=O)(=O)c1cc([N+](=O)[O-])ccc1N1CCCCCC1 returned KCNK9 block inactive, KCNK3 inh inactive, PHOSPHO1 inh 49, hERG rescue -2, KCNQ1 pot inactive and KCNQ1 block inactive.
Screening COc1ccccc1CNS(=O)(=O)CCNC(=O)c1ccccc1 returned KCNK9 block inactive, KCNK3 inh inactive, hERG rescue -14, KCNQ1 pot inactive and KCNQ1 block inactive.
Screening O=C(NC(=S)Nc1ccc(Cl)cn1)C12CC3CC(CC(C3)C1)C2 returned KCNK9 block inactive, KCNK3 inh inactive, PHOSPHO1 inh -4, hERG rescue 0, KCNQ1 pot inactive and KCNQ1 block inactive.
For CCCCc1nc(N2CCN(C(=O)c3ccco3)CC2)c(C#N)c2c1CCCC2 the results were KCNK9 block -6.8*, KCNK3 inh -9.4*, PHOSPHO1 inh 12, hERG rescue -15, KCNQ1 pot inactive, KCNQ1 block 9*, KCNQ1 inh valid 98*, CHO KCNQ1 ctr 0.34*, KCNQ2 spec 108%*, KCNQ1 KCNE1 spec 46%*, KCNK3 inh conf 120* and KCNK3 uninduced inactive.
For Cc1cc(SCC(=O)c2ccc(O)c(O)c2)nc2ccccc12 the results were KCNK9 block inactive, KCNK3 inh -9.4*, PHOSPHO1 inh 30, hERG rescue -17, KCNQ1 pot inactive, KCNQ1 block 9*, KCNQ1 inh valid 100*, CHO KCNQ1 ctr 0.47, KCNQ1 APC inh inactive, KCNQ2 spec inactive, KCNQ1 KCNE1 spec 116%*, KCNK3 inh conf 120* and KCNK3 uninduced 0.14*.
`O=C(Nc1ccc2c(c1)oc1ccccc12)c1ccc2c(c1)OCO2` gave KCNK9 block inactive, KCNK3 inh inactive, PHOSPHO1 inh -16, hERG rescue -7, KCNQ1 pot inactive and KCNQ1 block inactive.
OC(C#CCN1CCCCC1)(c1ccccc1)c1ccccc1 was read as KCNK9 block inactive, KCNK3 inh inactive, PHOSPHO1 inh 35, hERG rescue -8, KCNQ1 pot inactive and KCNQ1 block inactive.
For Cc1sc2ncnc(N3CCC(C(=O)Nc4cc(Cl)ccc4Cl)CC3)c2c1C the results were KCNK9 block inactive, KCNK3 inh -10*, hERG rescue -15, KCNQ1 pot inactive, KCNQ1 block 11*, KCNQ1 inh valid 71*, CHO KCNQ1 ctr 0.46, KCNQ2 spec 123%*, KCNQ1 KCNE1 spec 99%*, KCNK3 inh conf 127* and KCNK3 uninduced 0.13*.
`O=C(NCc1cccc(Cl)c1)c1cc(COc2ccc3ncccc3c2)on1` gave KCNK9 block inactive, KCNK3 inh -13*, PHOSPHO1 inh 10, hERG rescue -12, KCNQ1 pot inactive, KCNQ1 block 13*, KCNQ1 inh valid 93*, CHO KCNQ1 ctr 0.33*, KCNQ2 spec 100%*, KCNQ1 KCNE1 spec active, KCNK3 inh conf 126* and KCNK3 uninduced inactive.
`CCOc1cc(NC(=O)c2cccs2)c(OCC)cc1NC(=O)CCC(=O)NCCN1CCOCC1` gave KCNK9 block inactive, KCNK3 inh inactive, PHOSPHO1 inh 31, hERG rescue -7, KCNQ1 pot inactive and KCNQ1 block inactive.
For CC(C)(CN1CCN(C(c2ccccc2)c2ccccc2)CC1)NS(=O)(=O)c1ccccc1 the results were KCNK9 block -9.6*, KCNK3 inh inactive, PHOSPHO1 inh 28, hERG rescue -2, KCNQ1 pot inactive, KCNQ1 block 6*, KCNQ1 inh valid 106*, CHO KCNQ1 ctr 0.44, KCNQ1 APC inh inactive, KCNQ2 spec inactive, KCNQ1 KCNE1 spec 116%*, KCNK9 block conf 40%*, Kir21 sel inactive, HEK293 Tl ctr 47%*, KCNK3 inh conf 103* and KCNK3 uninduced 0.16*.
`O=C(c1cc(-c2cccc(Cl)c2)nc2ccccc12)N1CCN(c2ccccn2)CC1` gave KCNK9 block inactive, KCNK3 inh -9.9*, PHOSPHO1 inh 0, hERG rescue -9, KCNQ1 pot inactive, KCNQ1 block 6*, KCNQ1 inh valid 69*, CHO KCNQ1 ctr 0.42, KCNQ2 spec 108%*, KCNQ1 KCNE1 spec 84%*, KCNK3 inh conf 120* and KCNK3 uninduced 0.12*.
Screening COC(=O)c1ccc(COC(=O)C(NC(=O)Cc2ccccc2)C(C)C)cc1 (stereo unspecified) returned KCNK3 inh inactive.
`CCOC(=O)C1CCN(c2c(C(=O)c3ccccc3)cnc3ccc(CC)cc23)CC1` gave KCNK9 block -11*, KCNK3 inh -12*, PHOSPHO1 inh 28, hERG rescue -7, KCNQ1 pot inactive, KCNQ1 block 7*, KCNQ1 inh valid 134*, CHO KCNQ1 ctr 0.4, KCNQ2 spec 128%*, KCNQ1 KCNE1 spec 192%*, KCNK9 block conf 28%*, Kir21 sel inactive, HEK293 Tl ctr 34%*, KCNK3 inh conf 110* and KCNK3 uninduced inactive.
